# ChEMBL document CHEMBL4028907, “Semisynthesis and Biological Evaluation of Xanthone Amphiphilics as Selective, Highly Potent Antifungal Agents to Combat Fungal Resistance” (J Med Chem, 2017)
# Key:
# Candida albicans [1] = assay: Antifungal activity against Candida albicans ATCC 10231 after 24 hrs by two fold serial dilution method; format: functional; settings: ATCC 10231, 24 h
# Procedure, shortened: (§1)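 Candida grown on Sabouraud dextrose agar at 35 °C for 24 h, adjusted to ~5×10^3 CFU/mL. Two-fold dilutions from 100 to 0.78 μg/mL in Sabouraud dextrose broth, incubated at 35 °C for 24 h. MIC is the lowest concentration inhibiting growth by eye and by OD600. CLSI-based with minor modifications.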
# Candida albicans [2] = assay: Antifungal activity against drug resistant Candida albicans DF2672R after 24 hrs by two fold serial dilution method; format: functional; procedure, shortened: as §1
# [3] = Selectivity index, ratio of HC50 for New Zealand white rabbit RBC to MIC for Candida albicans ATCC 10231
# [4] = Dissociation constant, pKa of compound; format: physicochemical
# Staphylococcus aureus [5] = assay: Antibacterial activity against Staphylococcus aureus DM4001R by two fold serial dilution method; format: functional
# Procedure, shortened: (§2)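 Broth microdilution (CLSI, minor modifications) in Sabouraud dextrose, Mueller−Hinton or RPMI 1640 broth; two-fold serial dilutions of compound from stock to final 100 to 0.78 μg/mL. MIC taken as lowest concentration giving no visible growth.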
# Bacillus cereus = assay: Antibacterial activity against Bacillus cereus ATCC11778 by two fold serial dilution method; format: functional; procedure, shortened: as §2
# Klebsiella pneumoniae = assay: Antibacterial activity against Klebsiella pneumoniae DM4299 by two fold serial dilution method; format: functional; procedure, shortened: as §2
# Pseudomonas aeruginosa = assay: Antibacterial activity against Pseudomonas aeruginosa DM23155 by two fold serial dilution method; format: functional; procedure, shortened: as §2
# Staphylococcus aureus [6] = assay: Antibacterial activity against methicillin resistant Staphylococcus aureus DM21455 by two fold serial dilution method; format: functional
# Procedure, shortened: (§3)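 Broth microdilution per CLSI guidelines with minor modifications, run in Mueller−Hinton broth; MIC is the lowest concentration giving no visible growth.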
# Staphylococcus aureus [7] = assay: Antibacterial activity against methicillin resistant Staphylococcus aureus DM9808R by two fold serial dilution method; format: functional; procedure, shortened: as §3
Compound,MIC (Candida albicans [1]),MIC (Candida albicans [2]),Selectivity Index [3],other results
COc1c(OCC(O)CN2CCCCC2)cc2oc3cc(OCC(O)CN4CCCCC4)c(CC=C(C)C)c(O)c3c(=O)c2c1CC=C(C)C (configuration not stated),6.25 µg/mL,6.25 µg/mL,5.1,pKa [4]: 11.2
COc1c(OCC(O)CNC2CCCCCCC2)cc2oc3cc(OCC(O)CNC4CCCCCCC4)c(CC=C(C)C)c(O)c3c(=O)c2c1CC=C(C)C (configuration not stated),6.25 µg/mL,6.25 µg/mL,29.7,–
CCCC[N+](C)(CCCC)CC(O)COc1cc2oc3cc(OCC(O)C[N+](C)(CCCC)CCCC)c(OC)c(CC=C(C)C)c3c(=O)c2c(O)c1CC=C(C)C.[I-].[I-] (configuration not stated),6.25 µg/mL,6.25 µg/mL,5.3,–
COc1c(OCC(O)CN)cc2oc3cc(OCC(O)CN)c(CC=C(C)C)c(O)c3c(=O)c2c1CC=C(C)C (configuration not stated),6.25 µg/mL,6.25 µg/mL,7.9,pKa [4]: 10.5
COC(=O)[C@H](CCCNC(=N)N)NC(=O)COc1cc2oc3cc(OCC(=O)N[C@@H](CCCNC(=N)N)C(=O)OC)c(OC)c(CC=C(C)C)c3c(=O)c2c(O)c1CC=C(C)C,6.25 µg/mL,6.25 µg/mL,37.1,–
COc1c(OCC(O)CN2CCOCC2)cc2oc3cc(OCC(O)CN4CCOCC4)c(CC=C(C)C)c(O)c3c(=O)c2c1CC=C(C)C (configuration not stated),6.25 µg/mL,6.25 µg/mL,> 64,–
COc1c(OCC(O)CNC(CO)(CO)CO)cc2oc3cc(OCC(O)CNC(CO)(CO)CO)c(CC=C(C)C)c(O)c3c(=O)c2c1CC=C(C)C (configuration not stated),6.25 µg/mL,6.25 µg/mL,3.9,–
CC[N+](C)(CC)CC(O)COc1cc2oc3cc(OCC(O)C[N+](C)(CC)CC)c(OC)c(CC=C(C)C)c3c(=O)c2c(O)c1CC=C(C)C.[I-].[I-] (configuration not stated),12.5 µg/mL,6.25 µg/mL,2.9 to 5.7,–
Clc1ccc(COC(Cn2ccnc2)c2ccc(Cl)cc2Cl)c(Cl)c1 (configuration not stated) [MICONAZOLE],–,0.39 µg/mL,–,–
COc1c(OCC(O)CNCCNCCNCCN)cc2oc3cc(OCC(O)CNCCNCCNCCN)c(CC=C(C)C)c(O)c3c(=O)c2c1CC=C(C)C (configuration not stated),12.5 µg/mL,25 µg/mL,14.9 to 29.8,–
C[C@@H]1[C@H](O)[C@@H](C)/C=C/C=C/C=C/C=C/C=C/C=C/C=C/[C@H](O[C@@H]2O[C@H](C)[C@@H](O)[C@H](N)[C@@H]2O)C[C@@H]2O[C@](O)(C[C@@H](O)C[C@@H](O)[C@H](O)CC[C@@H](O)C[C@@H](O)CC(=O)O[C@H]1C)C[C@H](O)[C@H]2C(=O)O [AMPHOTERICIN B],–,0.2 µg/mL,–,–
COc1c(OCC(O)CNCc2ccc(F)cc2)cc2oc3cc(OCC(O)CNCc4ccc(F)cc4)c(CC=C(C)C)c(O)c3c(=O)c2c1CC=C(C)C (configuration not stated),6.25 µg/mL,6.25 µg/mL,> 64,–
COc1c(OCC(O)C[N+](C)(C)C)cc2oc3cc(OCC(O)C[N+](C)(C)C)c(CC=C(C)C)c(O)c3c(=O)c2c1CC=C(C)C.[I-].[I-] (configuration not stated),12.5 µg/mL,12.5 µg/mL,2.9,–
COc1c(OCC2CO2)cc2oc3cc(OCC4CO4)c(CC=C(C)C)c(O)c3c(=O)c2c1CC=C(C)C (configuration not stated),> 50 µg/mL,> 50 µg/mL,–,–
COc1c(OCC(O)CN(C)C)cc2oc3cc(OCC(O)CN(C)C)c(CC=C(C)C)c(O)c3c(=O)c2c1CC=C(C)C (configuration not stated),6.25 µg/mL,6.25 µg/mL,4.8,–
CCCNCC(O)COc1cc2oc3cc(OCC(O)CNCCC)c(OC)c(CC=C(C)C)c3c(=O)c2c(O)c1CC=C(C)C (configuration not stated),6.25 µg/mL,6.25 µg/mL,11.6,–
CCN(CC)CC(O)COc1cc2oc3cc(OCC(O)CN(CC)CC)c(OC)c(CC=C(C)C)c3c(=O)c2c(O)c1CC=C(C)C (configuration not stated),6.25 µg/mL,6.25 µg/mL,5.6,MIC (Staphylococcus aureus [5]): 1.56 to 3.13 µg/mL; MIC (Bacillus cereus): 1.56 to 3.13 µg/mL; MIC (Klebsiella pneumoniae): 25 to 50 µg/mL; MIC (Pseudomonas aeruginosa): 25 to 50 µg/mL; MIC (Staphylococcus aureus [6]): 1.56 to 3.13 µg/mL; MIC (Staphylococcus aureus [7]): 1.56 to 3.13 µg/mL
CCCCCCN(CCCCCC)CC(O)COc1cc2oc3cc(OCC(O)CN(CCCCCC)CCCCCC)c(OC)c(CC=C(C)C)c3c(=O)c2c(O)c1CC=C(C)C (configuration not stated),12.5 µg/mL,12.5 µg/mL,> 32,–
